Laboratory results published in ChEMBL document CHEMBL4513216, “Probing the Open Global Health Chemical Diversity Library for Multistage-Active Starting Points for Next-Generation Antimalarials” (ACS Infect Dis, 2020).

assay: Toxicity liver stage against HepG2, at 10uM; format: cell-based; parameters: test concentration 10 uM, cell line HepG2-A16-CD81EGFP; conditions: human, HepG2-A16-CD81EGFP cells; read-out: INHIBITION
In short: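 Uninfected HepG2-A16-CD81EGFP cells, 3 × 10^3 per well, 1536-well, plated on prespotted compound at 10 μM final, parasite-free screening media added to match infected plates; puromycin 10 μM positive, DMSO 0.5% negative; run in parallel with 48 h PbLuc assay at 37 °C, 5% CO2; viability by CellTiter-Glo luminescence, normalized to controls.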

With `CCc1ncc2c(n1)CN(C(=O)CNC(=O)C(C)C)C2` as the molecule, how does the cytotoxicity at 10 µM read?
The cytotoxicity at 10 µM was 7.28%.

For `Cc1cc(N(Cc2ccccc2F)C2CC2)n2nc(C(F)(F)F)nc2n1`, which cytotoxicity at 10 µM is on record?
Its cytotoxicity at 10 µM is 0.43%.

With `Cc1noc(C(C)C)c1C(=O)NCCN1CCCCCC1=O` as the molecule, how does the cytotoxicity at 10 µM read?
The cytotoxicity at 10 µM was -9.07%.

For `O=S1(=O)C[C@@H]2[C@H](C1)N(Cc1cc(Cl)cc(Cl)c1)CCN2CCO`, which cytotoxicity at 10 µM is on record?
Its cytotoxicity at 10 µM is 0.303%.

With `COCc1nnn2c1CN(C(=O)c1c[nH]cn1)CCC2` as the molecule, how does the cytotoxicity at 10 µM read?
The cytotoxicity at 10 µM was 2.02%.

Which cytotoxicity at 10 µM does the source give for `CC(=O)Nc1ccc(CN2CCCC(c3cc4ncccc4[nH]3)C2)cc1` (stereo not given) here?
The cytotoxicity at 10 µM was 0.99%.

With `CSCCNC(=O)c1coc(COc2ccc3sc(C)nc3c2)n1` as the molecule, how does the cytotoxicity at 10 µM read?
Its cytotoxicity at 10 µM is -1.51%.

For `Cn1ccnc1CN1CCC2(CC(=O)N(c3cccc(F)c3)C2)C1` (stereo not given), which cytotoxicity at 10 µM is on record?
The cytotoxicity at 10 µM was 6.97%.

With `COCCN(CCOC)S(=O)(=O)N(C)Cc1ccncc1` as the molecule, how does the cytotoxicity at 10 µM read?
Its cytotoxicity at 10 µM is 8.07%.

With `CCN1Cc2c(C(=O)NC)ncn2-c2ccccc2S1(=O)=O` as the molecule, how does the cytotoxicity at 10 µM read?
Its cytotoxicity at 10 µM is -73%.

For `Cc1ccc(NS(=O)(=O)c2cc3c(c(C(=O)O)c2)OCCO3)cc1F`, which cytotoxicity at 10 µM is on record?
The cytotoxicity at 10 µM was -5.77%.

Which cytotoxicity at 10 µM does the source give for `O=C(CN1C(=O)CCC1=O)N1CCC(CSCc2ccco2)CC1` here?
Its cytotoxicity at 10 µM is -8%.

With `CCc1ccc(C(=O)NC2CCc3nc(C)cn3C2)o1` (stereo not given) as the molecule, how does the cytotoxicity at 10 µM read?
Its cytotoxicity at 10 µM is -8.45%.

Which cytotoxicity at 10 µM does the source give for `Cc1ccoc1C(=O)N1CC[C@@]2(C[C@H](NS(C)(=O)=O)CCO2)C1` here?
The cytotoxicity at 10 µM was 7.43%.

For `CCN1Cc2ccccc2N(C(=O)C2CCC2)CCC1=O`, which cytotoxicity at 10 µM is on record?
Its cytotoxicity at 10 µM is -3.53%.

Which cytotoxicity at 10 µM does the source give for `COc1c(C(=O)N2CCNC(=O)C2)cnc2c1c(C)nn2C` here?
The cytotoxicity at 10 µM was 6.26%.

With `Cc1noc(C)c1-c1cncc(CC2CCN(C(=O)c3cc[nH]n3)C2)n1` (stereo not given) as the molecule, how does the cytotoxicity at 10 µM read?
The cytotoxicity at 10 µM was -17.4%.

With `CN(Cc1cccs1)C(=O)CN1CCCCC1Cn1cncn1` (stereo not given) as the molecule, how does the cytotoxicity at 10 µM read?
The cytotoxicity at 10 µM was 8.97%.

Which cytotoxicity at 10 µM does the source give for `CC(C)(O)CCc1ccc(C(=O)N2CCN(CCS(C)(=O)=O)CC2)cc1` here?
The cytotoxicity at 10 µM was -0.686%.

For `OC(COCc1ccccc1)CSc1nnc2ccccn12` (stereo not given), which cytotoxicity at 10 µM is on record?
Its cytotoxicity at 10 µM is 2.95%.

For `CNC(=O)COC(=O)c1ccoc1CN1c2ccccc2CC1C` (stereo not given), which cytotoxicity at 10 µM is on record?
The cytotoxicity at 10 µM was 0.165%.

With `N#Cc1cccc(S(=O)(=O)CCN2CCOC2=O)c1` as the molecule, how does the cytotoxicity at 10 µM read?
The cytotoxicity at 10 µM was -2.32%.

For `N#Cc1cn(CC(=O)NC2CC2)c2ccc(Br)cc2c1=O`, which cytotoxicity at 10 µM is on record?
Its cytotoxicity at 10 µM is 27.4%.

With `CC(C)(C)CCNc1nccc(-c2c[nH][nH]c2=O)n1` as the molecule, how does the cytotoxicity at 10 µM read?
Its cytotoxicity at 10 µM is -5.25%.

With `COCCN1C[C@@H](C(=O)O)[C@H](c2ccccc2C)C1` as the molecule, how does the cytotoxicity at 10 µM read?
Its cytotoxicity at 10 µM is 3%.

With `Cc1nc(CN2CCCC(N(C)Cc3cnc(C)s3)C2)no1` (stereo not given) as the molecule, how does the cytotoxicity at 10 µM read?
Its cytotoxicity at 10 µM is 2.76%.

For `Cc1ccc(C(=O)NCC(O)c2ccc(Cl)s2)c(=O)[nH]1` (stereo not given), which cytotoxicity at 10 µM is on record?
The cytotoxicity at 10 µM was -20.7%.

With `Cn1c(=O)[nH]c(=O)c2c1nc1n2CC(c2ccc(Br)cc2)O1` (stereo not given) as the molecule, how does the cytotoxicity at 10 µM read?
The cytotoxicity at 10 µM was -1.41%.

For `Cc1cc(NC(=O)N2CCCC2C(=O)NC2CC2)c2ncccc2c1` (stereo not given), which cytotoxicity at 10 µM is on record?
Its cytotoxicity at 10 µM is -2.43%.

With `CCCN(C(=O)CN1CCN(CCO)CC1)C1=CCCCC1` as the molecule, how does the cytotoxicity at 10 µM read?
Its cytotoxicity at 10 µM is 6.45%.

With `O=C(NCc1ccc(-n2cncn2)nc1)c1cc(Cl)c2c(c1)OCCO2` as the molecule, how does the cytotoxicity at 10 µM read?
Its cytotoxicity at 10 µM is -16.5%.

Which cytotoxicity at 10 µM does the source give for `Cc1ccnn1CC(=O)N(C)Cc1ccc(-n2cccn2)cc1` here?
Its cytotoxicity at 10 µM is 0.0616%.

Which cytotoxicity at 10 µM does the source give for `CCn1ccnc1CN1CCN(CC(O)c2ccco2)CC1` (stereo not given) here?
The cytotoxicity at 10 µM was -4.57%.

For `Cc1noc(C)c1CN1CCO[C@H]2CN(Cc3cccnc3)C[C@H]21`, which cytotoxicity at 10 µM is on record?
Its cytotoxicity at 10 µM is -2.61%.

With `O=C(NCCc1nccs1)C1CCCN(Cc2ccco2)C1` (stereo not given) as the molecule, how does the cytotoxicity at 10 µM read?
Its cytotoxicity at 10 µM is 1.5%.

Which cytotoxicity at 10 µM does the source give for `CS(=O)(=O)Nc1cccc(CNC(=O)CCC(=O)c2cccs2)c1` here?
Its cytotoxicity at 10 µM is 1.73%.

Which cytotoxicity at 10 µM does the source give for `c1cc(-c2nnc(C3(c4ccc5c(c4)OCO5)CCOCC3)o2)ccn1` here?
The cytotoxicity at 10 µM was -0.973%.

For `N#Cc1cccc(N2CC3(CCN(C(=O)c4ccncc4)C3)CC2=O)c1` (stereo not given), which cytotoxicity at 10 µM is on record?
The cytotoxicity at 10 µM was -1.75%.

For `O=C1[C@H]2CN(Cc3ccoc3)C[C@H]2CN1Cc1ccncc1`, which cytotoxicity at 10 µM is on record?
The cytotoxicity at 10 µM was -14.1%.

With `COc1ccccc1CN(Cc1cccnc1)Cc1c[nH]c(C)n1` as the molecule, how does the cytotoxicity at 10 µM read?
Its cytotoxicity at 10 µM is 6.43%.

For `Cc1nc(CN(CCc2ccccc2)C2CCN(C)CC2)no1`, which cytotoxicity at 10 µM is on record?
Its cytotoxicity at 10 µM is -4%.

Which cytotoxicity at 10 µM does the source give for `CCOC(C)c1nccn1Cc1c(C)noc1C` (stereo not given) here?
The cytotoxicity at 10 µM was 3.11%.

For `COC(=O)N1CC2=CC(C)(C)COc3ccc(OC)c(c32)C1`, which cytotoxicity at 10 µM is on record?
Its cytotoxicity at 10 µM is 5%.

Which cytotoxicity at 10 µM does the source give for `CC1CN(C)c2ccccc2CN1C(=O)c1ccncc1F` (stereo not given) here?
The cytotoxicity at 10 µM was -16.9%.

With `O=C(Cn1cccn1)Nc1ccc(N2CCOCC2)cc1` as the molecule, how does the cytotoxicity at 10 µM read?
The cytotoxicity at 10 µM was -2.51%.

For `O=C(CCNCc1cccc2c1OCCCO2)NC1CCCC1`, which cytotoxicity at 10 µM is on record?
The cytotoxicity at 10 µM was 0.66%.

For `CCc1nc(C2CCCN(C(=O)c3ccc(O)nc3)C2)no1` (stereo not given), which cytotoxicity at 10 µM is on record?
Its cytotoxicity at 10 µM is -11.7%.

For `COc1ccc(C2CCCN2c2cnccn2)c(OC)c1` (stereo not given), which cytotoxicity at 10 µM is on record?
The cytotoxicity at 10 µM was 3.72%.

Which cytotoxicity at 10 µM does the source give for `COc1ccc(C2CC(=O)NCc3nc(N(C)C)sc32)c(O)c1` (stereo not given) here?
The cytotoxicity at 10 µM was 3.3%.

For `N#CCCCS(=O)(=O)N1CCC(CSc2ccccc2)C1` (stereo not given), which cytotoxicity at 10 µM is on record?
Its cytotoxicity at 10 µM is 1.7%.

With `Cc1oncc1C(=O)N1CC[C@H]2[C@@H]1CCC(=O)N2CC1CCOCC1` as the molecule, how does the cytotoxicity at 10 µM read?
The cytotoxicity at 10 µM was 4.33%.

With `COCCN1CCC(NCc2ccc(F)cc2F)C1` (stereo not given) as the molecule, how does the cytotoxicity at 10 µM read?
The cytotoxicity at 10 µM was -2.67%.

With `CCC(NC(=O)c1c(C(=O)O)cnn1C)c1ccc(C)cc1C` (stereo not given) as the molecule, how does the cytotoxicity at 10 µM read?
Its cytotoxicity at 10 µM is -7.58%.

Which cytotoxicity at 10 µM does the source give for `CC(OCC1CC1)C(=O)Nc1ncn(CC(=O)N2CCCCCC2)n1` (stereo not given) here?
The cytotoxicity at 10 µM was -15.2%.

With `CCC(C)n1cnc(S(=O)(=O)N(C)c2cccnc2N(C)C)c1` (stereo not given) as the molecule, how does the cytotoxicity at 10 µM read?
The cytotoxicity at 10 µM was -3.08%.
